Compounds with a hit are over-represented: about 2.4% of the library has one in this group of screens.
Autophagy HCS: autophagy modulators in MEF cells, primary screen, imaging, high-content, MEF GFP-LC3. actives 0.98% (n = 190,000). AID 463193, 2010. MEF GFP-LC3 puncta imaging; test concentration mostly 10 µM. calls only at 10 µM (by protocol);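 active = percentage of spot-positive cells more than 3 SD above its plate mean, without a fluorescence outlier flag or 80% toxicity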;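 note: spot-positive cell cutoff set from DMSO-treated cells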
Dynein cargo inh: inhibitors of GR-EGFP nuclear translocation, primary screen, dynein cargo transport inhibitor project, imaging, high-content, 3617.4 mouse cells | z-score, hits read low | test concentration mostly 20 µM; stimulated with dexamethasone, 1 µM; stronger effect = lower value | actives 0.47% (n = 220,000);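 active = plate z-score of nuclear minus cytoplasmic receptor signal below a set negative limit, without overly bright fluorescence or cell loss, cut at about -3.5 in these data, passing the limit was not always enough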;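 note: z-score of nuclear minus cytoplasmic ring GR-EGFP intensity difference per well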
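Buffer or medium: tet-free, stripped-serum medium; reagent: dexamethasone at 1.0 µM final, 30 min; incubation: 48 h induction, 1 h compound, 30 min dex at 37 °C; measured by: formaldehyde fixation, Hoechst nuclear stain, 10x automated fluorescence imaging; read-out: nuclear-to-cytoplasmic GR-EGFP distribution per well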
zVAD death inh: inhibitors of zVAD-triggered necroptosis, primary screen, L929 cells | L929 zVAD necroptosis rescue, ATP luminescence, 24 h; with zVAD 60 µM | viability rescue, % at 10 µM | actives 0.38% (n = 220,000) | AID 1377, 2008;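 active = activation, scaled between plate controls, above about 75%, limit read from the data; inactive = activation under that limit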;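 note: 0% = zVAD with DMSO and 100% = DMSO alone without zVAD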
TNF death inh: inhibitors of TNF-alpha triggered necroptosis, primary screen, cell-based, Jurkat FADD-/-, single concentration | actives 0.068% (n = 220,000) | activation (protection from cell death), % at 10 µM | Jurkat FADD-/- TNF necroptosis rescue, ATP luminescence, 24 h; 0 = TNF only, 100 = no-TNF cells;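 active = activation, meaning protection from cell death, of at least 50% relative to plate controls; inactive = activation below 50%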;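 note: necroptosis triggered by 40 ng/mL TNF-alpha added together with compound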
Hck Nef HTS: inhibitors of Nef-activated human Hck kinase, primary screen, biochemical, Z-Lyte FRET, 384-well, Hck-YEEI; inhibition, % at 20 µM; AID 463187, 2010; Recombinant Hck-YEEI plus Nef, Z-Lyte FRET kinase assay; actives 0.68% (n = 220,000);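 active = Hck-Nef kinase inhibition above about 50%, limit read from the data; inactive = inhibition below that limit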;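 note: 0% = DMSO with Hck plus Nef and 100% = Hck alone without Nef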
Mdm2 ligase inh: MDM2-luciferase reporter signal enhancers, primary screen, MDM2 E3 ligase inhibitor project, cell-based, luminescence, 1536-well; cell-based MDM2 ubiquitination luciferase reporter, 2 h; 0 = plate control, 100 = twice control, blank-subtracted; signal enhancement, % at 5 µM; actives 0.11% (n = 210,000); AID 1230, 2008;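 active = signal enhancement of 30% or more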;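 note: luminescence tracks abundance of the self-degrading MDM2-luciferase fusion protein; higher signal means inhibition of MDM2 E3 ligase activity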
Target sequence (Q00987 whole entry, looked up, the tested form may be a part): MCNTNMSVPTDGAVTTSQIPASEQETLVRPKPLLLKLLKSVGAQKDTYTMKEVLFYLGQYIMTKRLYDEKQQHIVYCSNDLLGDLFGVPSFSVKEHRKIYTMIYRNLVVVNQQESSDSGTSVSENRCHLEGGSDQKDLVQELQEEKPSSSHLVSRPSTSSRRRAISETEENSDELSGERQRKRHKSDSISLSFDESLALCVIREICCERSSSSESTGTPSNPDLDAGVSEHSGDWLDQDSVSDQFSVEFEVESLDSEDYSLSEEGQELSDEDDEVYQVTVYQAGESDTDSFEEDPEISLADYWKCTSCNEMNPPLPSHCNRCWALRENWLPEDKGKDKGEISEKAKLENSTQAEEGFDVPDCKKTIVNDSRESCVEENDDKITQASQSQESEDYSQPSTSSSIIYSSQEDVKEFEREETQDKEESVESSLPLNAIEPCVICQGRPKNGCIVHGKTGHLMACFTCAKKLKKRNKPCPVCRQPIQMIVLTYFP
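Timing – 2 h compound exposure at 37 °C · Assay system – mammalian cells stably expressing self-ubiquitinating, self-degrading MDM2 E3–luciferase fusion · Amount – 2000 cells seeded into each well · Measure – % luminescence enhancement versus blank-corrected plate control mean · Measured by – SteadyLite luminescence, 15 min reagent step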
* = called active by the depositor; i = inactive; . = not tested or not shown; + = active, no number.

SMILES	Autophagy HCS	Dynein cargo inh	zVAD death inh	TNF death inh	Hck Nef HTS	Mdm2 ligase inh
CN1/C(=C\C=O)C(C)(C)c2ccccc21	i	-0.485	2.0	-4.9	20.1	-6.1
COc1cc(OC)c(C(=O)OCC(=O)N(Cc2ccccc2)C(C)(C)C)cc1OC	i	0.259	2.6	0.5	10.5	-7.5
Cc1[nH]c2c(C)cccc2c1CCNS(=O)(=O)c1cccc([N+](=O)[O-])c1	+	-1.05	0.5	3.1	2.0	-4.1
O=C(NC1CCCCC1)N1CCN(C(=O)c2ccco2)CC1	i	0.447	0.9	0.8	-1.4	-27.9
CCN(CC)CCOc1ccc2c(c1)C(=NO)c1cc(OCCN(CC)CC)ccc1-2	+	1.03	10.3	-9.4	-0.5	-14.1
CCCCCn1nc(-c2ccccc2)c2nc3ccccc3nc21	+	-0.295	0.1	-2.3	-2.3	-6.2
O=C(Nc1cccnc1)c1cn(-c2ccccc2)nc1-c1cccs1	i	-0.679	0.6	-9.0	2.0	-11.1
C=CCN1C(=O)/C(=C/C=C2/N(CC)c3ccc(S(=O)(=O)N(C)C)cc3N2CC)SC1=S	+	-0.78	-0.1	-3.1	21.4	-14.6
CCN1CCN(Cc2ccc(NC(=O)Nc3ccc(OC)cc3)cc2)CC1	i	-0.669	76.6*	3.2	-4.0	-6.8
O=S(=O)(NCC1CCCO1)c1ccc(-c2ccc(Cl)cc2)cc1 (configuration not stated)	+	-0.969	1.7	-1.2	7.1	-3.4
O=C(Nc1ccc(Cl)cc1)c1ccc(-n2cccn2)c([N+](=O)[O-])c1	i	0.491	0.8	-5.1	1.5	38.4*
O=C(COc1ccc([N+](=O)[O-])cc1)N/N=C/c1cc([N+](=O)[O-])ccc1N1CCOCC1	i	0.287	1.0	2.3	0.1	-16.6
CC(C)c1cc(NCCCN2CCOCC2)n2c(nc3ccccc32)c1C#N	i	-0.657	3.5	5.0	53.8*	-4.8
COc1ccc2nc(NC(=O)CCn3cccc3)sc2c1	i	0.189	91.6*	6.3	1.2	-12.1
O=c1oc2ccccc2nc1/C=C(O)/C=C/c1ccc(F)cc1	i	-0.0678	13.7	10.6	10.9	-4.4
CCOCC(=O)Nc1ccc2c(c1)OCCO2	i	0.623	-0.1	1.1	-0.7	-6.4
COC(=O)c1ccc2c(=O)[nH]c(CSc3nc(C)cs3)nc2c1	+	-0.78	1.5	0.2	-4.2	-14.5
Cc1ccc2cc3c(N)c(C(=O)N4CC(=O)Nc5ccccc54)sc3nc2c1	+	2.72	-0.1	-16.7	-4.2	-18.0
CCOC(=S)SCC(=O)N1CCc2ccccc2C1C1C(=O)CC(C)(C)CC1=O (configuration not stated)	i	-0.658	9.3	0.7	3.1	-2.9
O=C(c1nn2cccnc2c1Cl)N1CCN(c2ccccc2)CC1	+	-0.404	-0.4	-1.6	6.6	12.5
O=[N+]([O-])c1ccc(N/N=C/c2sc(N3CCOCC3)nc2-c2ccccc2)c(S(=O)(=O)Nc2ccc(Cl)cc2)c1	+	-4.99	2.6	-11.3	16.7	-23.4
CC1CN(C)C(C)c2c1oc1ccc([N+](=O)[O-])cc21 (configuration not stated)	+	-0.314	0.6	1.2	18.6	-11.6
Cc1ccc(-n2nnnc2-c2cccc(C)c2)cc1	i	-0.0745	-0.4	-1.9	-10.6	-8.6
O=C(Nc1nc(-c2ccc3c(c2)OCO3)cs1)C1CC1	i	1.77	75.9*	8.5	-2.0	-30.9
Cc1cccc(OC(=O)Cn2c(C(F)(F)F)nc3ccccc32)c1	i	-0.398	-0.1	-1.9	0.0	15.6
SMILES	Autophagy HCS	Dynein cargo inh	zVAD death inh	TNF death inh	Hck Nef HTS	Mdm2 ligase inh
CCN(CC)CCNC(=O)c1ccc(NC(=O)c2cn(-c3ccccc3)nc2-c2cccs2)cc1	+	-7.29*	-2.7	-14.7	11.6	-3.4
Cc1c(Cl)cccc1N=c1c([N+](=O)[O-])nn(-c2ccccc2)n1O	+	1.57	-1.1	0.5	0.0	-10.7
Cc1ccc2c(c1)c1ccc3c(c1n2C)C(=O)C=CC3=O	.	-6.87*	20.0	-29.9	12.6	40.0*
CN1/C(=C\C=Nc2ccc3ccccc3c2)C(C)(C)c2ccccc21	+	1.09	-0.1	-2.8	-2.5	-11.2
CCN(CC)C(=O)CSc1nnc(CSc2ncccn2)n1C	.	-0.0342	0.2	1.2	29.7	.
COc1cccc(N2CCN(c3ncnc4c3[nH]c3ccc(F)cc34)CC2C)c1 (configuration not stated)	+	-1.9	6.1	-26.7	2.2	-14.6
Cc1ccc2nc3c(cc(C#N)c(=O)n3CC3CCCO3)c(=O)n2c1 (configuration not stated)	i	-0.229	0.2	-0.8	189.3*	2.2
CCOC(=O)c1sc(NC(=O)c2ccc(S(=O)(=O)N3CCOCC3)cc2)cc1C	i	-0.502	0.3	-7.1	0.5	-5.5
CCCNC(=O)c1csc2c1CCCCC2	i	1.05	0.6	-0.3	-2.0	-19.2
CCOC(=O)c1c(NC(C)=O)sc2c(OCC(O)CNC(C)(C)C)c(Br)ccc12 (configuration not stated)	+	-4.23	-5.4	-14.1	25.4	-0.6
CN(c1ccccc1)S(=O)(=O)c1ccc(C(=O)Nc2nccs2)cc1	i	-0.644	41.9	4.9	0.2	-9.7
CCCNC(=O)c1sc2c(c1C(=O)Nc1ccccn1)CCCC2	+	0.643	-0.2	2.0	11.0	-2.8
O=C(NCc1csc(-c2ccccc2)n1)c1cc(F)cc2c1OCOC2	.	-0.48	0.6	1.6	-0.7	-10.1
Fc1cccc(Cl)c1/C=N/n1c(-c2cccnc2)n[nH]c1=S	i	0.273	17.3	-0.3	12.9	44.6*
O=C(NCCC1=CCCCC1)C1CCN(S(=O)(=O)c2cccc3cccnc23)CC1	.	-0.676	1.1	-0.9	20.7	-9.6
O=C(Cc1ccc(Cl)cc1)Nc1ccc(NC(=O)c2cccs2)cc1	+	1.9	3.0	2.2	25.2	0.8
CC(=O)Nc1nc(SCC(=O)NCc2ccc(F)cc2)[nH]c(=O)c1NC(=O)c1cccs1	+	0.87	1.1	0.0	-6.7	1.7
O=C(O)CC1S/C(=N/N=C/c2ccc(-c3ccc(Cl)cc3[N+](=O)[O-])o2)NC1=O (configuration not stated)	i	-0.492	-0.8	-1.6	1.2	1.5
Cc1cccn2c(=O)c3cc(C#N)c(=N)n(CC4CCCO4)c3nc12 (configuration not stated)	i	-0.371	-0.7	-2.7	26.4	.
